Data from ChEMBL document CHEMBL3588757, “Structure-based design, synthesis and biological testing of piperazine-linked bis-epipodophyllotoxin etoposide analogs” (Bioorg Med Chem, 2015).

Legend:
Assay type in all cases: functional
OVCAR-3 [1] = assay: Cytotoxicity against human OVCAR3 cells assessed as cell growth at 0.5 uM by SRB assay; details: read-out: Activity
HCT-116 = assay: Cytotoxicity against human HCT116 cells assessed as cell growth at 50 uM by SRB assay; details: read-out: Activity
Procedure, shortened: (§1)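 Measured in the NCI-60 human tumour cell line panel using five-dose testing. Growth was recorded at each dose for each cell line, and a GI50 was derived for each line.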

CAKI-1 [2] = assay: Cytotoxicity against human Caki1 cells by SRB assay
SF-295 = assay: Cytotoxicity against human SF295 cells by SRB assay
Procedure, shortened: (§2)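 NCI-60 panel screen; 5-dose testing giving GI50 per cell line, plus a single 10 µM one-dose test. Method details not given beyond the NCI screen.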

SNB-75 [3] = assay: Cytotoxicity against human SNB75 cells assessed as cell growth at 50 uM by SRB assay; details: read-out: Activity
NCI-H226 = assay: Cytotoxicity against human NCI-H226 cells assessed as cell growth at 5 uM by SRB assay; details: read-out: Activity
SF-268 = assay: Cytotoxicity against human SF268 cells assessed as cell growth at 5 uM by SRB assay; details: read-out: Activity
RXF 393 [4] = assay: Cytotoxicity against human RXF393 cells assessed as cell growth at 0.05 uM by SRB assay; details: read-out: Activity
NCI-H522 = assay: Cytotoxicity against human NCI-H522 cells assessed as cell growth at 0.5 uM by SRB assay; details: read-out: Activity
RXF 393 [5] = assay: Cytotoxicity against human RXF393 cells assessed as cell growth at 0.005 uM by SRB assay; details: read-out: Activity
OVCAR-8 = assay: Cytotoxicity against human OVCAR8 cells assessed as cell growth at 0.05 uM by SRB assay; details: read-out: Activity
BT-549 [6] = assay: Cytotoxicity against human BT549 cells assessed as cell growth at 0.5 uM by SRB assay; details: read-out: Activity
OVCAR-3 [7] = assay: Cytotoxicity against human OVCAR3 cells assessed as cell growth at 5 uM by SRB assay; details: read-out: Activity
OVCAR-5 = assay: Cytotoxicity against human OVCAR5 cells assessed as cell growth at 50 uM by SRB assay; details: read-out: Activity
IGROV-1 [8] = assay: Cytotoxicity against human IGROV1 cells assessed as cell growth at 0.005 uM by SRB assay; details: read-out: Activity; procedure, shortened: as §1
[9] = Cytotoxicity against human NCI-ADR-RES cells assessed as cell growth at 0.5 uM by SRB assay; details: read-out: Activity
UACC-257 = assay: Cytotoxicity against human UACC257 cells assessed as cell growth at 0.005 uM by SRB assay; details: read-out: Activity
MDA-MB-435 = assay: Cytotoxicity against human MDA-MB-435 cells assessed as cell growth at 0.05 uM by SRB assay; details: read-out: Activity
MDA-MB-468 = assay: Cytotoxicity against human MDA-MB-468 cells assessed as cell growth at 5 uM by SRB assay; details: read-out: Activity
OVCAR-3 [10] = assay: Cytotoxicity against human OVCAR3 cells assessed as cell growth at 0.005 uM by SRB assay; details: read-out: Activity
RPMI-8226 = assay: Cytotoxicity against human RPMI8226 cells assessed as cell growth at 0.05 uM by SRB assay; details: read-out: Activity
BT-549 [11] = assay: Cytotoxicity against human BT549 cells assessed as cell growth at 5 uM by SRB assay; details: read-out: Activity
RXF 393 [12] = assay: Cytotoxicity against human RXF393 cells assessed as cell growth at 5 uM by SRB assay; details: read-out: Activity
UACC-62 = assay: Cytotoxicity against human UACC62 cells assessed as cell growth at 0.5 uM by SRB assay; details: read-out: Activity
IGROV-1 [13] = assay: Cytotoxicity against human IGROV1 cells assessed as cell growth at 0.5 uM by SRB assay; details: read-out: Activity; procedure, shortened: as §1
SK-MEL-5 = assay: Cytotoxicity against human SK-MEL-5 cells assessed as cell growth at 50 uM by SRB assay; details: read-out: Activity
OVCAR-4 [14] = assay: Cytotoxicity against human OVCAR4 cells by SRB assay; procedure, shortened: as §2
SK-MEL-2 = assay: Cytotoxicity against human SK-MEL-2 cells assessed as cell growth at 0.5 uM by SRB assay; details: read-out: Activity
NCI-H322M [15] = assay: Cytotoxicity against human NCI-H322M cells by SRB assay; procedure, shortened: as §2
NCI-H460 = assay: Cytotoxicity against human NCI-H460 cells assessed as cell growth at 0.5 uM by SRB assay; details: read-out: Activity
SK-OV-3 [16] = assay: Cytotoxicity against human SKOV3 cells assessed as cell growth at 0.005 uM by SRB assay; details: read-out: Activity
OVCAR-3 [17] = assay: Cytotoxicity against human OVCAR3 cells by SRB assay; procedure, shortened: as §2
A549 = assay: Cytotoxicity against human A549/ATCC cells assessed as cell growth at 50 uM by SRB assay; details: read-out: Activity
T47D = assay: Cytotoxicity against human T47D cells assessed as cell growth at 0.05 uM by SRB assay; details: read-out: Activity
[18] = Cytotoxicity against human Hs578T cells assessed as cell growth at 50 uM by SRB assay; details: Hs-578T, read-out: Activity; procedure, shortened: as §1
NCI-H322M [19] = assay: Cytotoxicity against human NCI-H322M cells assessed as cell growth at 0.5 uM by SRB assay; details: read-out: Activity
KM12 = assay: Cytotoxicity against human KM12 cells assessed as cell growth at 0.05 uM by SRB assay; details: read-out: Activity
SK-OV-3 [20] = assay: Cytotoxicity against human SKOV3 cells assessed as cell growth at 0.05 uM by SRB assay; details: read-out: Activity
CAKI-1 [21] = assay: Cytotoxicity against human Caki1 cells assessed as cell growth at 0.5 uM by SRB assay; details: read-out: Activity
SNB-75 [22] = assay: Cytotoxicity against human SNB75 cells assessed as cell growth at 0.05 uM by SRB assay; details: read-out: Activity
SK-MEL-28 = assay: Cytotoxicity against human SK-MEL-28 cells assessed as cell growth at 50 uM by SRB assay; details: read-out: Activity
OVCAR-4 [23] = assay: Cytotoxicity against human OVCAR4 cells assessed as cell growth at 0.5 uM by SRB assay; details: read-out: Activity
PC-3 = assay: Cytotoxicity against human PC3 cells assessed as cell growth at 0.05 uM by SRB assay; details: read-out: Activity
SR = assay: Cytotoxicity against human SR cells assessed as cell growth at 5 uM by SRB assay; details: read-out: Activity
[24] = read-out: LC50 (the source's name)
[25] = read-out: pLC50 (the source's name) (converted)

COc1cc([C@@H]2c3cc4c(cc3[C@@H](NC(=O)CN3CCN(CCCCCCCCCCN5CCN(CC(=O)N[C@@H]6c7cc8c(cc7[C@@H](c7cc(OC)c(O)c(OC)c7)[C@H]7C(=O)OC[C@@H]76)OCO8)CC5)CC3)[C@H]3COC(=O)[C@H]23)OCO4)cc(OC)c1O
growth at 0.5 µM (OVCAR-3 [1]): 63% | growth at 50 µM (HCT-116): -51% | GI50 (CAKI-1 [2]; read-out: GI50): 1930 nM | CC50 (CAKI-1 [2]; [24]): 21 µM | TGI (CAKI-1 [2]; read-out: TGI): 8.37 µM | GI50 (CAKI-1 [2]; read-out: pGI50 (converted)): 1950 nM | CC50 (CAKI-1 [2]; [25]): 20.9 µM | TGI (CAKI-1 [2]; read-out: pTGI (converted)): 8.32 µM | GI50 (SF-295; read-out: GI50): 894 nM | CC50 (SF-295; [24]): > 50 µM | TGI (SF-295; read-out: TGI): 9.49 µM | GI50 (SF-295; read-out: pGI50 (converted)): 891 nM | CC50 (SF-295; [25]): > 50.1 µM | TGI (SF-295; read-out: pTGI (converted)): 9.55 µM | growth at 50 µM (SNB-75 [3]): -26% | growth at 5 µM (NCI-H226): 35% | growth at 5 µM (SF-268): -34% | growth at 0.05 µM (RXF 393 [4]): 84% | growth at 0.5 µM (NCI-H522): 14% | growth at 0.005 µM (RXF 393 [5]): 88% | growth at 0.05 µM (OVCAR-8): 92% | growth at 0.5 µM (BT-549 [6]): 58% | growth at 5 µM (OVCAR-3 [7]): 40% | growth at 50 µM (OVCAR-5): -88% | growth at 0.005 µM (IGROV-1 [8]): 90% | growth at 0.5 µM [9]: 101% | growth at 0.005 µM (UACC-257): 96% | growth at 0.05 µM (MDA-MB-435): 87% | growth at 5 µM (MDA-MB-468): -29% | growth at 0.005 µM (OVCAR-3 [10]): 100% | growth at 0.05 µM (RPMI-8226): 13% | growth at 5 µM (BT-549 [11]): -66% | growth at 5 µM (RXF 393 [12]): -34% | growth at 0.5 µM (UACC-62): 81% | growth at 0.5 µM (IGROV-1 [13]): 44% | growth at 50 µM (SK-MEL-5): -68% | GI50 (OVCAR-4 [14]; read-out: GI50): 911 nM | CC50 (OVCAR-4 [14]; [24]): 14.1 µM | TGI (OVCAR-4 [14]; read-out: TGI): 2730 nM | GI50 (OVCAR-4 [14]; read-out: pGI50 (converted)): 912 nM | CC50 (OVCAR-4 [14]; [25]): 14.1 µM | TGI (OVCAR-4 [14]; read-out: pTGI (converted)): 2750 nM | growth at 0.5 µM (SK-MEL-2): 74% | GI50 (NCI-H322M [15]; read-out: GI50): 387 nM | CC50 (NCI-H322M [15]; [24]): > 50 µM | TGI (NCI-H322M [15]; read-out: TGI): 1640 nM | GI50 (NCI-H322M [15]; read-out: pGI50 (converted)): 389 nM | CC50 (NCI-H322M [15]; [25]): > 50.1 µM | TGI (NCI-H322M [15]; read-out: pTGI (converted)): 1620 nM | growth at 0.5 µM (NCI-H460): 94% | growth at 0.005 µM (SK-OV-3 [16]): 98% | GI50 (OVCAR-3 [17]; read-out: GI50): 1810 nM | CC50 (OVCAR-3 [17]; [24]): 49.9 µM | TGI (OVCAR-3 [17]; read-out: TGI): 13.8 µM | GI50 (OVCAR-3 [17]; read-out: pGI50 (converted)): 1820 nM | CC50 (OVCAR-3 [17]; [25]): 50.1 µM | TGI (OVCAR-3 [17]; read-out: pTGI (converted)): 13.8 µM | growth at 50 µM (A549): -41% | growth at 0.05 µM (T47D): 81% | growth at 50 µM [18]: -22% | growth at 0.5 µM (NCI-H322M [19]): 45% | growth at 0.05 µM (KM12): 91% | growth at 0.05 µM (SK-OV-3 [20]): 85% | growth at 0.5 µM (CAKI-1 [21]): 81% | growth at 0.05 µM (SNB-75 [22]): 82% | growth at 50 µM (SK-MEL-28): -83% | growth at 0.5 µM (OVCAR-4 [23]): 77% | growth at 0.05 µM (PC-3): 89% | growth at 5 µM (SR): -26%
